Assay results published in ChEMBL document CHEMBL1138254, “Stereoselective synthesis and cytotoxicity of a cancer chemopreventive naphthoquinone from Tabebuia avellanedae” (Bioorg Med Chem Lett, 2007).

How the values were obtained:
Human gammaherpesvirus 4 [1] = experiment: Inhibition of TPA-induced EBV-EA activation in Raji cells at 500 mol ratio/TPA relative to control; format: functional
In short: (§1)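 TPA-induced EBV-EA activation in Raji cells, with TPA at 32 pmol and test agent at 1000, 500, 100 and 10 mol ratio/TPA. EA-positive cells are expressed relative to the positive control (TPA alone, 100%). An IC50 in µM is derived from the dose series. Curcumin served as the positive control substance.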

Human gammaherpesvirus 4 [2] = experiment: Inhibition of TPA-induced EBV-EA activation in Raji cells at 10 mol ratio/TPA relative to control; format: functional; in short: as §1
Human gammaherpesvirus 4 [3] = experiment: Inhibition of TPA-induced EBV-EA activation in Raji cells at 100 mol ratio/TPA relative to control; format: functional; in short: as §1
Raji [4] = experiment: Cell viability in Raji cells at 100 mol ratio/TPA by tryptan blue staining relative to control; format: functional, Homo sapiens
In short: (§2)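 Raji cells co-treated with test agent and 32 pmol TPA in the EBV-EA activation assay. Doses were 10, 100, 500 or 1000 mol ratio relative to TPA. Viability was scored by Trypan blue staining and given as percent of Raji cells viable.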

Raji [5] = experiment: Cell viability in Raji cells at 10 mol ratio/TPA by tryptan blue staining relative to control; format: functional, Homo sapiens; in short: as §2
Human gammaherpesvirus 4 [6] = experiment: Inhibition of TPA-induced EBV-EA activation in Raji cells at 1000 mol ratio/TPA relative to control; format: functional; in short: as §1
Raji [7] = experiment: Cell viability in Raji cells at 500 mol ratio/TPA by tryptan blue staining relative to control; format: functional, Homo sapiens; in short: as §2
Human gammaherpesvirus 4 [8] = experiment: Inhibition of TPA-induced EBV-EA activation in Raji cells; format: functional, organism-based; details: human gammaherpesvirus 4, Raji; in short: as §1
Raji [9] = experiment: Cell viability in Raji cells at 1000 mol ratio/TPA by tryptan blue staining relative to control; format: functional, Homo sapiens; in short: as §2
A549 = experiment: Cytotoxicity against human A549 cells assessed as cell viability by tryptan blue staining method; format: functional, cell-based
In short: (§3)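 Human cancer lines PC-3 (prostate), A549 (lung) and MCF-7 (breast) were treated with compound. Viability was assessed by Trypan blue staining, and EC50 is reported in µM.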

[10] = Cytotoxicity against human MPC5 cells assessed as cell viability by tryptan blue staining method; format: cell-based; details: MPC-5
In short: (§4)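 Human normal cell lines were treated with compound: Fb (skin), Hc (liver), MPC-5 (lung) and IE (colon). Viability was assessed by Trypan blue staining, and EC50 is reported in µM.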

[11] = Cytotoxicity against human IE cells assessed as cell viability by tryptan blue staining method; format: cell-based; in short: as §4
PC-3 = experiment: Cytotoxicity against human PC3 cells assessed as cell viability by tryptan blue staining method; format: functional, cell-based; in short: as §3
[12] = Cytotoxicity against human Hc cells assessed as cell viability by tryptan blue staining method; format: cell-based; in short: as §4
[13] = Cytotoxicity against human Fb cells assessed as cell viability by tryptan blue staining method; format: cell-based; in short: as §4
MCF7 = experiment: Cytotoxicity against human MCF7 cells assessed as cell viability by tryptan blue staining method; format: functional, cell-based; in short: as §3

Q: Which results are given for CC(C)=CCC1=C(O)C(=O)c2ccccc2C1=O [LAPACHOL]?
A: EBV-EA positive cells % (Human gammaherpesvirus 4 [1]): 32.8%; EBV-EA positive cells % (Human gammaherpesvirus 4 [2]): 86.6%; EBV-EA positive cells % (Human gammaherpesvirus 4 [3]): 65.2%; Activity (Raji [4]): >80%; Activity (Raji [5]): >80%; EBV-EA positive cells % (Human gammaherpesvirus 4 [6]): 8.9%; Activity (Raji [7]): 60%; IC50 (Human gammaherpesvirus 4 [8]): 311 µM; Activity (Raji [9]): 50%

Q: What does the source list for CC(O)c1cc2c(o1)C(=O)c1cccc(O)c1C2=O (centres undefined)?
A: EC50 (A549): 3.24 µM; EC50 [10]: 89.3 µM; EC50 [11]: 158 µM; EBV-EA positive cells % (Human gammaherpesvirus 4 [1]): 6.2%; EC50 (PC-3): 0.56 µM; EBV-EA positive cells % (Human gammaherpesvirus 4 [2]): 52.9%; EC50 [12]: 89.3 µM; EBV-EA positive cells % (Human gammaherpesvirus 4 [3]): 20.7%; EC50 [13]: 45.4 µM; Activity (Raji [4]): >80%; Activity (Raji [5]): >80%; EBV-EA positive cells % (Human gammaherpesvirus 4 [6]): 0%; EC50 (MCF7): 8.5 µM; Activity (Raji [7]): 70%; IC50 (Human gammaherpesvirus 4 [8]): 34.9 µM; Activity (Raji [9]): 60%

Q: With COc1cc(/C=C/C(=O)CC(=O)/C=C/c2ccc(O)c(OC)c2)ccc1O [CURCUMIN] as the molecule, how does the IC50 (Human gammaherpesvirus 4 [8]) read?
A: The IC50 was 345 µM.

Q: For CO[C@@]12[C@H](COC(N)=O)C3=C(C(=O)C(C)=C(N)C3=O)N1C[C@@H]1N[C@@H]12 [MITOMYCIN], which EC50 (A549) is on record?
A: Its EC50 is 0.43 µM.

Q: And the EC50 [10]?
A: The EC50 was 2.1 µM.

Q: And the EC50 [11]?
A: The EC50 was 1.46 µM.

Q: And the EC50 (PC-3)?
A: Its EC50 is 0.14 µM.

Q: And the EC50 [12]?
A: Its EC50 is 1.46 µM.

Q: And the EC50 [13]?
A: The EC50 was 0.93 µM.

Q: What about the EC50 (MCF7) of the same molecule?
A: Its EC50 is 0.96 µM.

Q: What does the source list for C[C@@H](O)c1cc2c(o1)C(=O)c1cccc(O)c1C2=O?
A: EC50 (A549): 3 µM; EC50 [10]: 65.9 µM; EC50 [11]: 39.7 µM; EBV-EA positive cells % (Human gammaherpesvirus 4 [1]): 9.7%; EC50 (PC-3): 0.93 µM; EBV-EA positive cells % (Human gammaherpesvirus 4 [2]): 59.4%; EC50 [12]: 29.8 µM; EBV-EA positive cells % (Human gammaherpesvirus 4 [3]): 24.7%; EC50 [13]: 39.7 µM; Activity (Raji [4]): >80%; Activity (Raji [5]): >80%; EBV-EA positive cells % (Human gammaherpesvirus 4 [6]): 0%; EC50 (MCF7): 9.3 µM; Activity (Raji [7]): >80%; IC50 (Human gammaherpesvirus 4 [8]): 38.9 µM; Activity (Raji [9]): 70%

Q: Which EC50 (A549) does the source give for C[C@H](O)c1cc2c(o1)C(=O)c1cccc(O)c1C2=O here?
A: Its EC50 is 0.96 µM.

Q: What about the EC50 [10] of the same molecule?
A: The EC50 was 29.7 µM.

Q: And the EC50 [11]?
A: The EC50 was 54.5 µM.

Q: What about the “EBV-EA positive cells %” value (Human gammaherpesvirus 4 [1]) of the same molecule?
A: Its value is 4.4%.

Q: What about the EC50 (PC-3) of the same molecule?
A: The EC50 was 0.14 µM.

Q: What about the “EBV-EA positive cells %” value (Human gammaherpesvirus 4 [2]) of the same molecule?
A: Its value is 50%.

Q: And the EC50 [12]?
A: Its EC50 is 11.1 µM.

Q: What about the “EBV-EA positive cells %” value (Human gammaherpesvirus 4 [3]) of the same molecule?
A: The value was 16.9%.

Q: And the EC50 [13]?
A: Its EC50 is 11.1 µM.

Q: What about the Activity (Raji [4]) of the same molecule?
A: Its Activity is greater than 80%.

Q: What about the Activity (Raji [5]) of the same molecule?
A: The Activity was greater than 80%.

Q: And the “EBV-EA positive cells %” value (Human gammaherpesvirus 4 [6])?
A: Its value is 0%.

Q: What about the EC50 (MCF7) of the same molecule?
A: Its EC50 is 3.5 µM.

Q: And the Activity (Raji [7])?
A: Its Activity is 60%.

Q: What about the IC50 (Human gammaherpesvirus 4 [8]) of the same molecule?
A: The IC50 was 33.2 µM.

Q: And the Activity (Raji [9])?
A: Its Activity is 60%.

Q: With CC1(C)CCC2=C(O1)c1ccccc1C(=O)C2=O [LAPACHONE] as the molecule, how does the “EBV-EA positive cells %” value (Human gammaherpesvirus 4 [1]) read?
A: The value was 21.7%.

Q: And the “EBV-EA positive cells %” value (Human gammaherpesvirus 4 [2])?
A: The value was 73.1%.

Q: And the “EBV-EA positive cells %” value (Human gammaherpesvirus 4 [3])?
A: The value was 50.4%.

Q: And the Activity (Raji [4])?
A: Its Activity is greater than 80%.

Q: And the Activity (Raji [5])?
A: The Activity was greater than 80%.

Q: And the “EBV-EA positive cells %” value (Human gammaherpesvirus 4 [6])?
A: The value was 4.7%.

Q: What about the Activity (Raji [7]) of the same molecule?
A: The Activity was greater than 80%.

Q: And the IC50 (Human gammaherpesvirus 4 [8])?
A: The IC50 was 210 µM.

Q: What about the Activity (Raji [9]) of the same molecule?
A: Its Activity is 50%.
